According to ChEMBL document CHEMBL5696442, “Discovery of type II inhibitors of TGFβ-activated kinase 1 (TAK1) and mitogen-activated protein kinase kinase kinase kinase 2 (MAP4K2)” (J Med Chem, 2015):

How the values were obtained:
Type in all cases: cell-based
[1] = target: Cyclin-dependent kinase 18 (Homo sapiens) (UniProt Q07002); experiment: Inhibition of PCTAIRE3 Lys1 labeling site harbouringSKLTENLVALKEIR in human A-375 cells at 0.5 uM by KiNativ Profiling analysis relative to control
Outline: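 Live A375 melanoma cells were treated with compound at 5 or 0.5 μM, then lysed. Lysates were labeled with a lysine-reactive ATP or ADP-biotin probe. Read-out was the compound's protection of kinase labeling sites from probe labeling (KiNativ).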

[2] = target: T1, Serine/threonine-protein kinase Nek9 (Homo sapiens) (UniProt Q8TD19); experiment: Inhibition of NEK9 Lys1 labeling site harbouring TEDDSLVVWKEVDLTR in human A-375 cells at 0.5 uM by KiNativ Profiling analysis relative to control
T1 sequence (whole entry): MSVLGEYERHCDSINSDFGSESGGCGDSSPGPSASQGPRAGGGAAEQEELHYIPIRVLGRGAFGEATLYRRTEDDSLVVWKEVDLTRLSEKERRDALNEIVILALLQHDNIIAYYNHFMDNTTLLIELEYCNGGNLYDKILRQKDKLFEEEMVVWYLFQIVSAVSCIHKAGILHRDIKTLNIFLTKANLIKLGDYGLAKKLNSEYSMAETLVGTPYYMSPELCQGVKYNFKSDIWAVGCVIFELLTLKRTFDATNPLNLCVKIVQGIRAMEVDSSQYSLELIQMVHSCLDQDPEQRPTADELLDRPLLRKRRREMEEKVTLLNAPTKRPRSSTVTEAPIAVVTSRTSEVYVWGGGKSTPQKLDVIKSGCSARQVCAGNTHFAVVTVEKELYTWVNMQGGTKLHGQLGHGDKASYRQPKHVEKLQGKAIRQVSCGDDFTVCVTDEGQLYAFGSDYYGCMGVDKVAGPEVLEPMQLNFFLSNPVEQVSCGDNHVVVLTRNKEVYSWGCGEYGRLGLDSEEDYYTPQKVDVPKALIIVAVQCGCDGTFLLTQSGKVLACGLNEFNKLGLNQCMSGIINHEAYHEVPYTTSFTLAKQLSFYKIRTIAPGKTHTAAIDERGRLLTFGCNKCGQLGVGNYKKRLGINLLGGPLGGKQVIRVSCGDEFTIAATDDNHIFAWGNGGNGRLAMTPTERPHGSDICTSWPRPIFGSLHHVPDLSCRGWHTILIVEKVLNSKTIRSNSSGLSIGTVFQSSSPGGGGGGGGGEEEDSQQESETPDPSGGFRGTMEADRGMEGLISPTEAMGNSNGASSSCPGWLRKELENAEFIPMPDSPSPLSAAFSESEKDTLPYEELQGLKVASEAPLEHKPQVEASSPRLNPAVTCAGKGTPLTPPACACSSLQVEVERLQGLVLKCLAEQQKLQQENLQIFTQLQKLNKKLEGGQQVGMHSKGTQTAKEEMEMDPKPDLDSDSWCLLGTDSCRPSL

[3] = target: Tyrosine-protein kinase JAK1 (Homo sapiens) (UniProt P23458); experiment: Inhibition of JAK1 in human A-375 cells at 0.5 uM by KiNativ Profiling analysis relative to control
Chain of Tyrosine-protein kinase JAK1 (Homo sapiens) (P23458 whole entry): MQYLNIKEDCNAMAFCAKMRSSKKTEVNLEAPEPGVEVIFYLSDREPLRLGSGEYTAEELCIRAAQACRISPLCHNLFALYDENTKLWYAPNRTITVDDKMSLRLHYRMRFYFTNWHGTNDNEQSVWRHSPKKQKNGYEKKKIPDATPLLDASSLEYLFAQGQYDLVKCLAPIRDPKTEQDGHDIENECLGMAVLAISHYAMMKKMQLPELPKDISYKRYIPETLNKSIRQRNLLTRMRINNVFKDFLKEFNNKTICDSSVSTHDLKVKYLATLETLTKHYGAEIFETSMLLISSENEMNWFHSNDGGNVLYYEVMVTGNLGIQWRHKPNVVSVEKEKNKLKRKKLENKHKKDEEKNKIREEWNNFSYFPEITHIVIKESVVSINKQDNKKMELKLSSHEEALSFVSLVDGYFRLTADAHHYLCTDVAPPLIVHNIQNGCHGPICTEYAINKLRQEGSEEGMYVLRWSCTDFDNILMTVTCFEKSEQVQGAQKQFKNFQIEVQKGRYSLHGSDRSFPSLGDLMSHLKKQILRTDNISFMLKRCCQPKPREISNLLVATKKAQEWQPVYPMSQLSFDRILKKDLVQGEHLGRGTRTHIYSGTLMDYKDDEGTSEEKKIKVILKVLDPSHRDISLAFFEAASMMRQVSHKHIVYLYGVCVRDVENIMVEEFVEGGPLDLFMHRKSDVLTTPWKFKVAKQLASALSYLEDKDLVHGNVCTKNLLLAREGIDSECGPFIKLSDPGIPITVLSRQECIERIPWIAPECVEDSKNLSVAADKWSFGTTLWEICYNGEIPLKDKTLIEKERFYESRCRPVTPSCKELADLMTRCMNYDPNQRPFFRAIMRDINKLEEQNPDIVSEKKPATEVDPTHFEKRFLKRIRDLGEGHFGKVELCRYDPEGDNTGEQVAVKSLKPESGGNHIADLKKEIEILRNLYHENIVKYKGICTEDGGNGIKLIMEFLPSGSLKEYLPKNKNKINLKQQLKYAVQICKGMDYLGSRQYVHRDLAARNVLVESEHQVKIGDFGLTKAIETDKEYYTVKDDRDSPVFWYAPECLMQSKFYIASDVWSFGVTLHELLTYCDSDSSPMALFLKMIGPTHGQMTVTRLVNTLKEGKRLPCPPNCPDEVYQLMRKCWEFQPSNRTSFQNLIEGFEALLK

[4] = target: Focal adhesion kinase 1 (Homo sapiens) (UniProt Q05397); experiment: Inhibition of FAK Lys1 labeling site in human A-375 cells at 0.05 uM by KiNativ Profiling analysis relative to control
[5] = target: T2, Serine/threonine-protein kinase TBK1 (Homo sapiens) (UniProt Q9UHD2); experiment: Inhibition of TBK1 Lys2 labeling site in human A-375 cells at 0.05 uM by KiNativ Profiling analysis relative to control
T2 sequence (whole entry): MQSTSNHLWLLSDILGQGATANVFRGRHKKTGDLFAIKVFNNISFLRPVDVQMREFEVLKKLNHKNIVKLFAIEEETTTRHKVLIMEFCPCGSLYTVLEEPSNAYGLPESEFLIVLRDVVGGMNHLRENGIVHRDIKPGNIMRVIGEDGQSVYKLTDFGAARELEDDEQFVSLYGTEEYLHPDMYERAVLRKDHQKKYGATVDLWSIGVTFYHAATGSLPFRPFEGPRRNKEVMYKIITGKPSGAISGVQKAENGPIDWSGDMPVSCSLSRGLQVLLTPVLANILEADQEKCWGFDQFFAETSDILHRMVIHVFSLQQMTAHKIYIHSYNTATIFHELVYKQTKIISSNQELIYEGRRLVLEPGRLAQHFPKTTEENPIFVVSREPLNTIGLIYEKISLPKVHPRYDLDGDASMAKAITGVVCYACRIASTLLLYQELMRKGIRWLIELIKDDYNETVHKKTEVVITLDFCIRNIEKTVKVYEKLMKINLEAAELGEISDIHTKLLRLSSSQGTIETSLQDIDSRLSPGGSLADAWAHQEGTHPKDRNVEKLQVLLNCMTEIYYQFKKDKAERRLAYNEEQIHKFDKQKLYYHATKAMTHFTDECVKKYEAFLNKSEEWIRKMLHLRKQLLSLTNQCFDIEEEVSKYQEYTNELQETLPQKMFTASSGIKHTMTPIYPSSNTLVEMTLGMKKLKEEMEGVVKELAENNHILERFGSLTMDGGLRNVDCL

[6] = target: Cyclin-dependent kinase 17 (Homo sapiens) (UniProt Q00537); experiment: Inhibition of PCTAIRE2 Lys2 labeling site in human A-375 cells at 5 uM by KiNativ Profiling analysis relative to control
Chain of Cyclin-dependent kinase 17 (Homo sapiens) (Q00537 whole entry, looked up): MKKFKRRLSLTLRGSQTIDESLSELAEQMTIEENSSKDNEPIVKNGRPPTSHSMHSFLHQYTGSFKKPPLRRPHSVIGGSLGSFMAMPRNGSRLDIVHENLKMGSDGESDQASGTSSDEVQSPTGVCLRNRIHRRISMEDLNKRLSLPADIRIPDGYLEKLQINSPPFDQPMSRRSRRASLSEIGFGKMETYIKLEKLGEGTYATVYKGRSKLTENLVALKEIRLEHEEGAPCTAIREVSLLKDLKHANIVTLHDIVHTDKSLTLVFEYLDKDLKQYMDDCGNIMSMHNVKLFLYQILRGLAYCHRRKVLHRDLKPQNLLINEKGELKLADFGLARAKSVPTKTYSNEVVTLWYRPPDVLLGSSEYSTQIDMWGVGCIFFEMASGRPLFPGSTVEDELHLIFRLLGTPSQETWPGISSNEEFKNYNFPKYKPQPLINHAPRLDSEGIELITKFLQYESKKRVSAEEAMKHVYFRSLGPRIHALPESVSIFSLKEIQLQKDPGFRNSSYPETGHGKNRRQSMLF

[7] = target: Serine/threonine-protein kinase 24 (Homo sapiens) (UniProt Q9Y6E0); experiment: Inhibition of MST3 Lys2 labeling site harbouring DIKAANVLLSEHGEVK in human A-375 cells at 0.5 uM by KiNativ Profiling analysis relative to control
Chain of Serine/threonine-protein kinase 24 (Homo sapiens) (Q9Y6E0 whole entry, looked up): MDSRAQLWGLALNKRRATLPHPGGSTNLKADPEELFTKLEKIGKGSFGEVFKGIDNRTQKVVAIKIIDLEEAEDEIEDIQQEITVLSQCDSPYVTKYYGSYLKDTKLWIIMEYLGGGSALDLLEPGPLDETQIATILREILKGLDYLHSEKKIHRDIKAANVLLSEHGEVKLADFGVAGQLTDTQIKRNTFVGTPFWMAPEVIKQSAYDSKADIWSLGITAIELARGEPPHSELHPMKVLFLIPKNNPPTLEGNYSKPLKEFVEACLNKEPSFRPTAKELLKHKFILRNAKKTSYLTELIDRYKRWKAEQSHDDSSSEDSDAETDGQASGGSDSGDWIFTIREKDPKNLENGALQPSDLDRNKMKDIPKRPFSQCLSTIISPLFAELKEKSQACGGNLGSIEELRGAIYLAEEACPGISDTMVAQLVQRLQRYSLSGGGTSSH

[8] = target: TRAF2 and NCK-interacting protein kinase (Homo sapiens) (UniProt Q9UKE5); experiment: Inhibition of ZC2/TNIK Lys1 labeling site in human A-375 cells at 0.05 uM by KiNativ Profiling analysis relative to control
Chain of TRAF2 and NCK-interacting protein kinase (Homo sapiens) (Q9UKE5 whole entry, looked up): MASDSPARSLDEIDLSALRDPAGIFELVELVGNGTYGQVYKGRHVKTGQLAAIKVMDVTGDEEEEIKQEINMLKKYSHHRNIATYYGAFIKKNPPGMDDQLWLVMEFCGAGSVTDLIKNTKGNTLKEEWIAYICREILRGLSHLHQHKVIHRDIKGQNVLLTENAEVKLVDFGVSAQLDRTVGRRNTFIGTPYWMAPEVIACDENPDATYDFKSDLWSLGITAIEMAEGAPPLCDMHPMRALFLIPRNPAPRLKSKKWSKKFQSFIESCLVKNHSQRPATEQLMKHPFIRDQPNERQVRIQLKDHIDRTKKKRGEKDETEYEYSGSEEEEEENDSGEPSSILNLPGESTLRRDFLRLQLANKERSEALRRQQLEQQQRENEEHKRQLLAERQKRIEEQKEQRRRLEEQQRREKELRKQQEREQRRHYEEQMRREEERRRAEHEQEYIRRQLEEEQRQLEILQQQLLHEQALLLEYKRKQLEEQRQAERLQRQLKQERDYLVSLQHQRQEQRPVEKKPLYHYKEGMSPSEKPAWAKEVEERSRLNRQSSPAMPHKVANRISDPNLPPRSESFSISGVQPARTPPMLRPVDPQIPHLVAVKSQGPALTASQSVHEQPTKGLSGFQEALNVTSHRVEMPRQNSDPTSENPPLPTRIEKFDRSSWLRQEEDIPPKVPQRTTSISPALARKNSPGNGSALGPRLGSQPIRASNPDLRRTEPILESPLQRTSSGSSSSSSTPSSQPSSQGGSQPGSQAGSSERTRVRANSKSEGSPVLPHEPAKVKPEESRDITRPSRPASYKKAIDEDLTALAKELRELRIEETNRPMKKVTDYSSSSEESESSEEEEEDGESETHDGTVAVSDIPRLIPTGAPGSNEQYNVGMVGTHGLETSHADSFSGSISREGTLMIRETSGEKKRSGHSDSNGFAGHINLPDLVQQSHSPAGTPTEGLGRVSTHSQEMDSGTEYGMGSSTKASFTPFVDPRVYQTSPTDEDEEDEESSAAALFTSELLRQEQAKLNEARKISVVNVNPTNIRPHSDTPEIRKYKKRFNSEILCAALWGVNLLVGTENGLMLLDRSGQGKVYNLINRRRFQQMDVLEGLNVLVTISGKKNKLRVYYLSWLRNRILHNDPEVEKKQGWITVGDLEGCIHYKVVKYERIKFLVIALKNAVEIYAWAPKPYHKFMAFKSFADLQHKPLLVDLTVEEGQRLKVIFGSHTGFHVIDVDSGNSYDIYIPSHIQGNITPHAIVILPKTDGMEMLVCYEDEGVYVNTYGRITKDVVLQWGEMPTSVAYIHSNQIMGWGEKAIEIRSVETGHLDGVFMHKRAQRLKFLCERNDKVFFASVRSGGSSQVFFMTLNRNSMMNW

[9] = target: T3, Dual specificity mitogen-activated protein kinase kinase 3 (Homo sapiens) (UniProt P46734); experiment: Inhibition of MAP2K3 Lys2 labeling site in human A-375 cells at 5 uM by KiNativ Profiling analysis relative to control
T3 sequence (whole entry): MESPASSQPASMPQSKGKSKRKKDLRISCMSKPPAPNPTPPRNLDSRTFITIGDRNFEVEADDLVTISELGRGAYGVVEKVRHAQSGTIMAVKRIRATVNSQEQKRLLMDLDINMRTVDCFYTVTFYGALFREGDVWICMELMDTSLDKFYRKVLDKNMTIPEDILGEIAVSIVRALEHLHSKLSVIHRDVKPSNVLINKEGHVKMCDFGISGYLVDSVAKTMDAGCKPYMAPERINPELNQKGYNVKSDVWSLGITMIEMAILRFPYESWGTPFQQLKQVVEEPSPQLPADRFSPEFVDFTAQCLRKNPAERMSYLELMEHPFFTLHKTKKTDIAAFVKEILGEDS

[10] = target: Tyrosine-protein kinase Fer (Homo sapiens, UniProt P16591); experiment: Inhibition of FER Lys1 labeling site harbouring DKTSVAVKTCKEDLPQELK in human A-375 cells at 0.5 uM by KiNativ Profiling analysis relative to control
Chain of Tyrosine-protein kinase Fer (P16591 whole entry, looked up): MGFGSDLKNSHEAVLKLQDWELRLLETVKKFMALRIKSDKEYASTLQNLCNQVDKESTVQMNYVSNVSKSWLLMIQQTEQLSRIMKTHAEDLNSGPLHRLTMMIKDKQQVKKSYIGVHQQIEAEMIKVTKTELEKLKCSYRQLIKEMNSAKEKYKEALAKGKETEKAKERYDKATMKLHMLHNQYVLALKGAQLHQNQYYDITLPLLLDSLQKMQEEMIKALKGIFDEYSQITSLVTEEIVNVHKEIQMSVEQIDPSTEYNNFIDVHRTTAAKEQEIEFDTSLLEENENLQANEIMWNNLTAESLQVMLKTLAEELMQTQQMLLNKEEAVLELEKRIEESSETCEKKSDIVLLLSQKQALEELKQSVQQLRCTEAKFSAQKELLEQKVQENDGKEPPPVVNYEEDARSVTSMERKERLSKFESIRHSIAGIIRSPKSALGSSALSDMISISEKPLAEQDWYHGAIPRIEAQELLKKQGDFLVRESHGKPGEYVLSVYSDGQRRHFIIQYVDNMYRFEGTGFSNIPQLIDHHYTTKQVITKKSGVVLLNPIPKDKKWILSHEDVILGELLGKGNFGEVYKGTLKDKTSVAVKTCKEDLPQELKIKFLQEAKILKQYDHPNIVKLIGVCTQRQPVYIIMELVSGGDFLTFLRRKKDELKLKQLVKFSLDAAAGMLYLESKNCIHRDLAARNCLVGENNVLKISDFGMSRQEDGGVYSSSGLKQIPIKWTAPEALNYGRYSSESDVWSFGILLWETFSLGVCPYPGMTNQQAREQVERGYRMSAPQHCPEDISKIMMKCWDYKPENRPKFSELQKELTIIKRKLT

Chain of Cyclin-dependent kinase 18 (Homo sapiens) (Q07002 whole entry): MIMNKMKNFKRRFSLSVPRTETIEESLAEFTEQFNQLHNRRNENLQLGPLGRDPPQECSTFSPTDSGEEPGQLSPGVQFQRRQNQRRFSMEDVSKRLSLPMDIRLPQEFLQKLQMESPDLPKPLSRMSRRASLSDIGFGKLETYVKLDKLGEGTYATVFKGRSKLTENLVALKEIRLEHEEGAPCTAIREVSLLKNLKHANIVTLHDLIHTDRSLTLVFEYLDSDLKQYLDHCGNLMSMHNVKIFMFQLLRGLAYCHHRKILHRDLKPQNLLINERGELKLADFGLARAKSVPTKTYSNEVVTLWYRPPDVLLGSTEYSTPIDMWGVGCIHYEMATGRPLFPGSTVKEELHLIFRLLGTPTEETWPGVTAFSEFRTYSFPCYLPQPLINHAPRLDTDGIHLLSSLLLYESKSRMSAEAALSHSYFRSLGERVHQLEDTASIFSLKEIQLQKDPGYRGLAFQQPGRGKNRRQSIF

Row | Compound | inhibition [1] | inhibition [2] | inhibition [3] | inhibition [4] | inhibition [5] | inhibition [6] | inhibition [7] | inhibition [8] | inhibition [9] | inhibition [10]
1 | CCN1CCN(Cc2ccc(NC(=O)c3ccc(C)c(/C=C/c4cnc5[nH]ccc5c4OC)c3)cc2C(F)(F)F)CC1 | 11.3% | -5% | 5.7% | 4.7% | 19.8% | 27.8% | 0.2% | 57.6% | -6.9% | 30%
2 | CCN1CCN(Cc2ccc(NC(=O)c3ccc(C)c(Oc4ccnc5[nH]ccc45)c3)cc2C(F)(F)F)CC1 | 31.7% | -1.5% | 13% | 1% | 29.2% | 87% | 1.6% | 42.6% | -5.7% | 87%
